Results: ChEMBL document CHEMBL5058577, “EUbOPEN Chemogenomics Library 2 (Multiplex)” (2022)

Test system: U2OS
Assay: Multiplex assay against U2OS
Assay type: toxicity, cell-based
Conditions: human
Method in brief: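 At seeding, live cells were stained with Hoechst33342, BioTracker Green Microtubule Cytoskeleton Dye, MitoTracker Red and Annexin V Alexa Fluor 680. After compound addition they were imaged on a CQ1 microscope at 37°C and 5% CO2, and CellPathfinder machine-learning gating sorted them into Hoechst high-intensity objects or normal cells, with normal cells further split into healthy, pyknosed or fragmented nuclei and pyknosed cells into mitotic or apoptotic. Tubulin, mitochondrial-mass and membrane-permeability phenotypes are given as per cents of cells with healthy nuclei.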

[1] = 12 h, 1 µM, compound concentration 1 uM, replicate 1
[2] = 12 h, 1 µM, compound concentration 1 uM, replicate 2
[3] = 12 h, 10 µM, compound concentration 10 uM, replicate 1
[4] = 12 h, 10 µM, compound concentration 10 uM, replicate 2
[5] = 24 h, 1 µM, compound concentration 1 uM, replicate 1
[6] = 24 h, 1 µM, compound concentration 1 uM, replicate 2
[7] = 24 h, 10 µM, compound concentration 10 uM, replicate 1
[8] = 24 h, 10 µM, compound concentration 10 uM, replicate 2
[9] = 48 h, 1 µM, compound concentration 1 uM, replicate 1
[10] = 48 h, 1 µM, compound concentration 1 uM, replicate 2
[11] = 48 h, 10 µM, compound concentration 10 uM, replicate 1
[12] = 48 h, 10 µM, compound concentration 10 uM, replicate 2

For O=C(O)c1cc2ccccc2c(Cc2c(O)c(C(=O)O)cc3ccccc23)c1O [PAMOIC ACID], the “Population Apoptotic (%)” value [1] was 85%, the “Population Fragmented Nuclei (%)” value [1] was 23% and the “Population Healthy Nuclei (%)” value [1] was 68%. For the same molecule, the “Population Hoechst High Intensity Objects (%)” value [1] was 1%, the “Population Membrane Permeable-Phenotype (%)” value [1] was 2% and the “Population Mitochondria Different-Phenotype (%)” value [1] was 0%. For the same molecule, the “Population Mitotic Cells (%)” value [1] was 15%, the “Population Normal (%)” value [1] was 98% and the “Population Pyknosed Nuclei (%)” value [1] was 8%. For the same molecule, the “Population Tubulin-Different-Phenotype (%)” value [1] was 0%, the “Total Cell Count” value [1] was 246 and the “Population Apoptotic (%)” value [2] was 50%. The “Population Fragmented Nuclei (%)” value [2] was 15%, the “Population Healthy Nuclei (%)” value [2] was 73% and the “Population Hoechst High Intensity Objects (%)” value [2] was 0%. For the same molecule, the “Population Membrane Permeable-Phenotype (%)” value [2] was 12%, the “Population Mitochondria Different-Phenotype (%)” value [2] was 6% and the “Population Mitotic Cells (%)” value [2] was 50%. For the same molecule, the “Population Normal (%)” value [2] was 100%, the “Population Pyknosed Nuclei (%)” value [2] was 11% and the “Population Tubulin-Different-Phenotype (%)” value [2] was 13%. For the same molecule, the “Total Cell Count” value [2] was 109, the “Population Apoptotic (%)” value [3] was 75% and the “Population Fragmented Nuclei (%)” value [3] was 19%. The “Population Healthy Nuclei (%)” value [3] was 75%, the “Population Hoechst High Intensity Objects (%)” value [3] was 2% and the “Population Membrane Permeable-Phenotype (%)” value [3] was 6%. The “Population Mitochondria Different-Phenotype (%)” value [3] was 1%, the “Population Mitotic Cells (%)” value [3] was 25% and the “Population Normal (%)” value [3] was 97%. For the same molecule, the “Population Pyknosed Nuclei (%)” value [3] was 4%, the “Population Tubulin-Different-Phenotype (%)” value [3] was 4% and the “Total Cell Count” value [3] was 259. For the same molecule, the “Population Apoptotic (%)” value [4] was 87%, the “Population Hoechst High Intensity Objects (%)” value [4] was 0% and the “Population Membrane Permeable-Phenotype (%)” value [4] was 5%. For the same molecule, the “Population Mitochondria Different-Phenotype (%)” value [4] was 3%, the “Population Mitotic Cells (%)” value [4] was 12% and the “Population Normal (%)” value [4] was 100%. For the same molecule, the “Population Pyknosed Nuclei (%)” value [4] was 5%, the “Population Tubulin-Different-Phenotype (%)” value [4] was 2% and the “Total Cell Count” value [4] was 140. The “Population Apoptotic (%)” value [5] was 92%, the “Population Fragmented Nuclei (%)” value [5] was 18% and the “Population Healthy Nuclei (%)” value [5] was 72%. The “Population Hoechst High Intensity Objects (%)” value [5] was 1%, the “Population Membrane Permeable-Phenotype (%)” value [5] was 2% and the “Population Mitochondria Different-Phenotype (%)” value [5] was 0%. For the same molecule, the “Population Mitotic Cells (%)” value [5] was 8%, the “Population Normal (%)” value [5] was 98% and the “Population Pyknosed Nuclei (%)” value [5] was 8%. The “Population Tubulin-Different-Phenotype (%)” value [5] was 1%, the “Total Cell Count” value [5] was 288 and the “Population Apoptotic (%)” value [6] was 76%. For the same molecule, the “Population Fragmented Nuclei (%)” value [6] was 20%, the “Population Healthy Nuclei (%)” value [6] was 70% and the “Population Hoechst High Intensity Objects (%)” value [6] was 0%. The “Population Membrane Permeable-Phenotype (%)” value [6] was 11%, the “Population Mitochondria Different-Phenotype (%)” value [6] was 2% and the “Population Mitotic Cells (%)” value [6] was 23%. For the same molecule, the “Population Normal (%)” value [6] was 99%, the “Population Pyknosed Nuclei (%)” value [6] was 9% and the “Population Tubulin-Different-Phenotype (%)” value [6] was 7%. For the same molecule, the “Total Cell Count” value [6] was 139, the “Population Apoptotic (%)” value [7] was 82% and the “Population Fragmented Nuclei (%)” value [7] was 17%. The “Population Healthy Nuclei (%)” value [7] was 76%, the “Population Hoechst High Intensity Objects (%)” value [7] was 3% and the “Population Membrane Permeable-Phenotype (%)” value [7] was 5%. For the same molecule, the “Population Mitochondria Different-Phenotype (%)” value [7] was 2%, the “Population Mitotic Cells (%)” value [7] was 17% and the “Population Normal (%)” value [7] was 96%. For the same molecule, the “Population Pyknosed Nuclei (%)” value [7] was 5%, the “Population Tubulin-Different-Phenotype (%)” value [7] was 3% and the “Total Cell Count” value [7] was 314. The “Population Apoptotic (%)” value [8] was 90%, the “Population Fragmented Nuclei (%)” value [8] was 13% and the “Population Healthy Nuclei (%)” value [8] was 79%. The “Population Hoechst High Intensity Objects (%)” value [8] was 1%, the “Population Membrane Permeable-Phenotype (%)” value [8] was 7% and the “Population Mitochondria Different-Phenotype (%)” value [8] was 3%. The “Population Mitotic Cells (%)” value [8] was 9%, the “Population Normal (%)” value [8] was 98% and the “Population Pyknosed Nuclei (%)” value [8] was 6%. For the same molecule, the “Population Tubulin-Different-Phenotype (%)” value [8] was 7%, the “Total Cell Count” value [8] was 163 and the “Population Apoptotic (%)” value [9] was 83%. For the same molecule, the “Population Fragmented Nuclei (%)” value [9] was 16%, the “Population Healthy Nuclei (%)” value [9] was 74% and the “Population Hoechst High Intensity Objects (%)” value [9] was 1%. The “Population Membrane Permeable-Phenotype (%)” value [9] was 2%, the “Population Mitochondria Different-Phenotype (%)” value [9] was 1% and the “Population Mitotic Cells (%)” value [9] was 16%. The “Population Normal (%)” value [9] was 98%, the “Population Pyknosed Nuclei (%)” value [9] was 9% and the “Population Tubulin-Different-Phenotype (%)” value [9] was 2%. The “Total Cell Count” value [9] was 469, the “Population Apoptotic (%)” value [10] was 90% and the “Population Fragmented Nuclei (%)” value [10] was 11%. The “Population Healthy Nuclei (%)” value [10] was 76%, the “Population Hoechst High Intensity Objects (%)” value [10] was 2% and the “Population Membrane Permeable-Phenotype (%)” value [10] was 9%. For the same molecule, the “Population Mitochondria Different-Phenotype (%)” value [10] was 3%, the “Population Mitotic Cells (%)” value [10] was 10% and the “Population Normal (%)” value [10] was 97%. For the same molecule, the “Population Pyknosed Nuclei (%)” value [10] was 11%, the “Population Tubulin-Different-Phenotype (%)” value [10] was 5% and the “Total Cell Count” value [10] was 177. For the same molecule, the “Population Apoptotic (%)” value [11] was 96%, the “Population Fragmented Nuclei (%)” value [11] was 15% and the “Population Healthy Nuclei (%)” value [11] was 77%. The “Population Hoechst High Intensity Objects (%)” value [11] was 3%, the “Population Membrane Permeable-Phenotype (%)” value [11] was 5% and the “Population Mitochondria Different-Phenotype (%)” value [11] was 1%. For the same molecule, the “Population Mitotic Cells (%)” value [11] was 3%, the “Population Normal (%)” value [11] was 96% and the “Population Pyknosed Nuclei (%)” value [11] was 6%. The “Population Tubulin-Different-Phenotype (%)” value [11] was 4%, the “Total Cell Count” value [11] was 455 and the “Population Apoptotic (%)” value [12] was 89%. The “Population Fragmented Nuclei (%)” value [12] was 20%, the “Population Healthy Nuclei (%)” value [12] was 66% and the “Population Hoechst High Intensity Objects (%)” value [12] was 0%. The “Population Membrane Permeable-Phenotype (%)” value [12] was 6%, the “Population Mitochondria Different-Phenotype (%)” value [12] was 2% and the “Population Mitotic Cells (%)” value [12] was 10%. For the same molecule, the “Population Normal (%)” value [12] was 99%, the “Population Pyknosed Nuclei (%)” value [12] was 13% and the “Population Tubulin-Different-Phenotype (%)” value [12] was 2%. For the same molecule, the “Total Cell Count” value [12] was 218.
